# Results: ChEMBL document CHEMBL1148706, “Probes for narcotic receptor mediated phenomena. 34. Synthesis and structure-activity relationships of a potent mu-agonist delta-antagonist and an exceedingly potent antinociceptive in the enantiomeric C9-substituted 5-(3-hydroxyphenyl)-N-phenylethylmorphan series” (J Med Chem, 2007)
# The source made the active and inactive calls.
# Key:
# Mu-type opioid receptor [1] = target: T1, Mu-type opioid receptor (Homo sapiens, UniProt P35372); test: Displacement of [125I]IOXY from human mu opioid receptor expressed in CHO cells; assay type: cell-based
# How it was run: (§1)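 Membranes of stably transfected human opioid receptor CHO cells (hMOR, hDOR or hKOR), about 30 µg protein per tube, in 50 mM Tris-HCl pH 7.4 with protease inhibitors. [125I]IOXY at a single concentration displaced by 10 drug concentrations, 2 h at 25 °C, triplicates filtered; nonspecific with 10 µM naloxone; IC50 from two-parameter logistic fit.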
# [2] = target: T2, Kappa-type opioid receptor (Homo sapiens, UniProt P41145); test: Displacement of [125I]IOXY from human kappa opioid receptor expressed in CHO cells; assay type: cell-based; how it was run: as §1
# [3] = target: T3, Delta-type opioid receptor (Homo sapiens, UniProt P41143); test: Displacement of [125I]IOXY from human delta opioid receptor expressed in CHO cells; assay type: cell-based; how it was run: as §1
# Mus musculus [4] = test: Increased locomotor activity in mouse at 1 mg/kg; assay type: functional, organism-based; set-up: dose 1 mg/kg
# How it was run: (§2)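 Signs observed in mice during in vivo antinociceptive testing after s.c. injection in 5% hydroxypropyl-β-cyclodextrin in water.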
# Mus musculus [5] = test: Induction of ataxia in mouse at 1 mg/kg; assay type: functional, organism-based; set-up: dose 1 mg/kg; how it was run: as §2
# [6] = target: T3, Delta-type opioid receptor; test: Agonist activity at human delta opioid receptor expressed in CHO cells by [35S]GTP-gamma-S assay; assay type: functional, cell-based
# How it was run: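 Membranes from stably transfected hDOR-CHO cells (DMEM, 10% FBS, G-418) in 50 mM Tris-HCl pH 7.4 with 100 mM NaCl, 10 mM MgCl2, 1 mM EDTA, 1 mM DTT, 10 µM GDP, 0.1% BSA; 50 pM [35S]GTP-γ-S, 3 h, 25 °C; filtration.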
# Mu-type opioid receptor [7] = target: T1, Mu-type opioid receptor; conditions: CHO
# Mus musculus [8] = test: Induction of convulsions in mouse at 1 mg/kg; assay type: functional, organism-based; set-up: dose 1 mg/kg; how it was run: as §2
# [9] = target: T3, Delta-type opioid receptor; test: Agonist activity at human delta opioid receptor expressed in CHO cells by [35S]GTP-gamma-S assay relative to SNC80; assay type: functional, cell-based
# How it was run: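 Membranes from CHO cells stably transfected with human δ-opioid receptor cDNA (grown in DMEM, 10% FBS, G-418), incubated 3 h at 25 °C with 50 pM [35S]GTP-γ-S, 10 µM GDP, 50 µg protein in 50 mM Tris-HCl pH 7.4, 100 mM NaCl, 10 mM MgCl2, 1 mM EDTA, 1 mM DTT, 0.1% BSA. Nonspecific binding: 40 µM GTP-γ-S. Filtration, scintillation counting. Emax is extrapolated maximum, 100% = 500 nM SNC80 stimulation.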
# Mus musculus [10] = test: Antinociceptive activity in sc dosed mouse by hot plate assay; assay type: functional
# Mus musculus [11] = test: Induction of straub tail in mouse at 1 mg/kg; assay type: functional, organism-based; set-up: dose 1 mg/kg; how it was run: as §2
# [12] = target: T2, Kappa-type opioid receptor; test: Antagonist activity at human kappa opioid receptor expressed in CHO cells by [35S]GTP-gamma-S assay; assay type: functional, cell-based
# How it was run: (§3)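 [35S]GTP-γ-S binding on hDOR-CHO or hKOR-CHO membranes, 10 µM GDP, 50 pM radioligand, 3 h at 25 °C. Inhibition of stimulation by SNC80 (500 nM, δ) or (-)-U50,488 (500 nM, κ); ≥3 experiments of 10 points pooled, two-parameter logistic fit for IC50; Ke = IC50/(1+[D]/ED50(D)).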
# Mus musculus [13] = test: Antinociceptive activity in sc dosed mouse by tail flick assay; assay type: functional
# Mus musculus [14] = test: Antinociceptive activity in sc dosed mouse by phenylquinone assay; assay type: functional
# Mu-type opioid receptor [15] = target: T1, Mu-type opioid receptor; conditions: CHO; remark: listed apart in the source
# [16] = target: T3, Delta-type opioid receptor; test: Antagonist activity at human delta opioid receptor expressed in CHO cells by [35S]GTP-gamma-S assay; assay type: functional, cell-based; how it was run: as §3
# Mus musculus [17] = test: Increased locomotor activity in mouse up to 30 mg/kg; assay type: functional, organism-based; set-up: dose 30 mg/kg; how it was run: as §2
# Mus musculus [18] = test: Induction of straub tail in mouse up to 30 mg/kg; assay type: functional, organism-based; set-up: dose 30 mg/kg; how it was run: as §2
# Mus musculus [19] = test: Antinociceptive activity in mouse assessed after 30 to 40 mins at 1 mg/kg by warm water tail flick test; assay type: functional
# How it was run: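 Mice, 55 °C water tail immersion after baseline (non-responders within 5 s excluded); s.c. dosing, tested 10–180 min post-injection, 10 s cutoff. % antinociception = 100×(test−control)/(10−control); A50 from linear regression at peak-effect time, ≥3 doses and 10 mice/dose.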
# T2 sequence (P41145 whole entry): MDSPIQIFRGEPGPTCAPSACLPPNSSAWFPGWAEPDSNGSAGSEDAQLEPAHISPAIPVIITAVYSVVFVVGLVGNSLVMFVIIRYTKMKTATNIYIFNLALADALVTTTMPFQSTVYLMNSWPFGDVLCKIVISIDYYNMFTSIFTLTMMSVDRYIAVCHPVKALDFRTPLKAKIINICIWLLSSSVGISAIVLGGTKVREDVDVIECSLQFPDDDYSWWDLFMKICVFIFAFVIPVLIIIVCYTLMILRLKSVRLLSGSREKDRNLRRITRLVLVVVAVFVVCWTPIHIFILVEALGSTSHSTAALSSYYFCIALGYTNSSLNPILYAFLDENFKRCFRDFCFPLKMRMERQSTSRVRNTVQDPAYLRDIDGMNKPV
# T3 sequence (P41143 whole entry): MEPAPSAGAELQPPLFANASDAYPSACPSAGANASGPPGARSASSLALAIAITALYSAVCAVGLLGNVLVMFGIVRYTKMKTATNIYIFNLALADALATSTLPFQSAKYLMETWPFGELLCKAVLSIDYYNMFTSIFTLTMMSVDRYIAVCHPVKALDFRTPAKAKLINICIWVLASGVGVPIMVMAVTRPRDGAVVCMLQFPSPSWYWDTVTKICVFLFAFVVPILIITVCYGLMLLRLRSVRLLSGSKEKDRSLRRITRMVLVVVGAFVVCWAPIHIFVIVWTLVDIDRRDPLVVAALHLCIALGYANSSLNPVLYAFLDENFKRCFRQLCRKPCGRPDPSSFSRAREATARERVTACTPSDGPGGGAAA
# T1 sequence (P35372 whole entry): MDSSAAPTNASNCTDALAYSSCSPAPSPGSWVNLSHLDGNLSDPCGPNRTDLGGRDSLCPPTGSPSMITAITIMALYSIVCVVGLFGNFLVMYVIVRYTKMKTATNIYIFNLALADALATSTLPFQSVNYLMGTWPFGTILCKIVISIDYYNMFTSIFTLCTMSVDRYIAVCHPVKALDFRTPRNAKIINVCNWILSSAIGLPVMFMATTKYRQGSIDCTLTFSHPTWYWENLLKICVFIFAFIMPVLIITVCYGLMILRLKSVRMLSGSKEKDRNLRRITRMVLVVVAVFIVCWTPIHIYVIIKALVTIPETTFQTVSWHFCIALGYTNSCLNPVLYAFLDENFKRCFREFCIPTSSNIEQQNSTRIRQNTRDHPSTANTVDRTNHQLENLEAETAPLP
SMILES,Ki (Mu-type opioid receptor [1]),Ki [2],Ki [3],also measured
O=C1[C@H]2CCC[C@]1(c1cccc(O)c1)CCN2CCc1ccccc1,33 nM,150 nM,770 nM,–
O=C1[C@@H]2CCC[C@@]1(c1cccc(O)c1)CCN2CCc1ccccc1,400 nM,3830 nM,4600 nM,–
Oc1cccc([C@]23CCC[C@H]([C@H]2O)N(CCc2ccccc2)CC3)c1,0.19 nM,184 nM,13 nM,Activity (Mus musculus [4]): Active; Activity (Mus musculus [5]): Active; ED50 [6]: 341 nM; ED50 (Mu-type opioid receptor [7]): 5 nM; Activity (Mus musculus [8]): Active; Emax [9]: 73%; ED50 (Mus musculus [10]): 0.002 mg/kg; Activity (Mus musculus [11]): Active; Ke [12]: 610 nM; ED50 (Mus musculus [13]): 0.004 mg/kg; ED50 (Mus musculus [14]): 0.002 mg/kg
C=C1[C@H]2CCC[C@@]1(c1cccc(O)c1)CCN2CCc1ccccc1,0.19 nM,0.65 nM,15 nM,Ke (Mu-type opioid receptor [15]): 2.2 nM; ED50 (Mu-type opioid receptor [7]): 2.7 nM; ED50 (Mus musculus [10]): 0.02 mg/kg; Ke [16]: 12 nM; Activity (Mus musculus [17]): inactive; Ke [12]: 2 nM; Activity (Mus musculus [18]): inactive; ED50 (Mus musculus [13]): 0.03 mg/kg; ED50 (Mus musculus [14]): 0.02 mg/kg; A50 (Mus musculus [19]): 0.11 mg/kg
C=CCN1C[C@H](C)N([C@H](c2ccc(C(=O)N(CC)CC)cc2)c2cccc(OC)c2)C[C@H]1C,–,–,–,ED50 [6]: 26 nM
Oc1cccc([C@]23CCC[C@H]([C@@H]2O)N(CCc2ccccc2)CC3)c1,59 nM,245 nM,1570 nM,–
C=C1[C@@H]2CCC[C@]1(c1cccc(O)c1)CCN2CCc1ccccc1,7 nM,18 nM,234 nM,–
Oc1cccc([C@@]23CCC[C@@H]([C@H]2O)N(CCc2ccccc2)CC3)c1,45 nM,690 nM,720 nM,–
C[C@@H]1[C@@H]2CCC[C@@]1(c1cccc(O)c1)CCN2CCc1ccccc1,8 nM,15 nM,300 nM,–
CN1CC[C@]23c4c5ccc(O)c4O[C@H]2[C@@H](O)C=C[C@H]3[C@H]1C5 [MORPHINE],–,–,–,A50 (Mus musculus [19]): 5.95 mg/kg
C[C@H]1[C@H]2CCC[C@]1(c1cccc(O)c1)CCN2CCc1ccccc1,0.6 nM,4 nM,90 nM,Ke (Mu-type opioid receptor [15]): 4.4 nM; ED50 (Mu-type opioid receptor [7]): 8.7 nM; Ke [16]: 31 nM; Ke [12]: 6 nM
Oc1cccc([C@@]23CCC[C@@H]([C@@H]2O)N(CCc2ccccc2)CC3)c1,54 nM,235 nM,2740 nM,–
C[C@H]1C2CCCC1(c1cccc(O)c1)CCN2CCc1ccccc1 (mixture of isomers),3.1 nM,14.5 nM,270 nM,–
